According to PMC6587324 (ChemistryOpen, 2019):
Where two headings read alike, the source gives them in different places.

What was measured:
human integrin αvβ3 = human integrin αvβ3 (Homo sapiens, UniProt P05106+P06756); type: binding; details: SD
Procedure, shortened: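 Immobilized isolated human αvβ3 integrin incubated with biotinylated vitronectin (1 μg mL−1) plus test compound over 10−5–10−12 M. Bound biotinylated vitronectin measured. IC50 taken as the concentration giving 50 % inhibition of vitronectin binding, calculated from the concentration-response data. Values are mean ± standard deviation of duplicate measurements.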

integrin α5β1 [1] = target: T1, integrin α5β1 (Homo sapiens, UniProt P05556+P08648); test: Integrin α5β1 binding assay
integrin α5β1 [2] = target: T1, integrin α5β1; details: read-out: α5β1 IC50; cited from earlier work

Row | Structure (SMILES) | IC50 (human integrin αvβ3) [nM] | also measured
1 | COc1ccc(C[C@H]2NC(=O)/C=C/C[C@@H]([C@H](C)[C@@H](OC(=O)CNC(=O)OCc3ccc(NC(=O)[C@H](C)NC(=O)[C@@H](NC(=O)CCc4cn(CCOCCOCCOCCOCC(=O)NCc5ccc(CN6C(=O)[C@H]7CC(=O)N[C@@H](CCCNC(=N)N)C(=O)NCC(=O)N[C@@H](CC(=O)O)C(=O)NC[C@H]6C(=O)N7)cc5)nn4)C(C)C)cc3)[C@@H](Cl)c3ccccc3)OC(=O)[C@H](CC(C)C)OC(=O)C(C)(C)CNC2=O)cc1Cl [compound 10, cyclo[DKP‐RGD]‐PEG4‐Val−Ala‐PABC‐Cry‐55gly] | 7.2 ± 1.5 | –
2 | COc1ccc(C[C@H]2NC(=O)/C=C/C[C@@H]([C@H](C)[C@@H](OC(=O)CNC(=O)OCc3ccc(NC(=O)[C@H](C)NC(=O)[C@@H](NC(=O)CCc4cn(CCOCCOCCOCCOCC(=O)NCc5ccc(CN6C(=O)[C@H]7CC(=O)N[C@H](C(=O)O)CC(=O)NCC(=O)N[C@@H](CCCNC(=N)N)C(=O)NC[C@H]6C(=O)N7)cc5)nn4)C(C)C)cc3)[C@@H](Cl)c3ccccc3)OC(=O)[C@H](CC(C)C)OC(=O)C(C)(C)CNC2=O)cc1Cl [compound 11, cyclo[DKP‐isoDGR]‐PEG4‐Val−Ala‐PABC‐Cry‐55gly] | 5.5 ± 2.8 | –
3 | N=C(N)NCCC[C@@H]1NC(=O)CNC(=O)C[C@@H](C(=O)O)NC(=O)C[C@H]2NC(=O)[C@H](CNC1=O)N(Cc1ccccc1)C2=O [compound 3, cyclo[DKP‐isoDGR]] | – | IC50 (integrin α5β1 [1]): 1070 nM
4 | N=C(N)NCCC[C@@H]1NC(=O)C[C@H]2NC(=O)[C@H](CNC(=O)[C@H](CC(=O)O)NC(=O)CNC1=O)N(Cc1ccccc1)C2=O [compound 1, cyclo[DKP‐RGD]] | – | IC50 (integrin α5β1 [2]): 532 nM
5 | COc1ccc(C[C@H]2NC(=O)/C=C/C[C@@H]([C@H](C)[C@@H](OC(=O)CNC(=O)CCc3cn(CCOCCOCCOCCOCC(=O)NCc4ccc(CN5C(=O)[C@H]6CC(=O)N[C@@H](CCCNC(=N)N)C(=O)NCC(=O)N[C@@H](CC(=O)O)C(=O)NC[C@H]5C(=O)N6)cc4)nn3)[C@@H](Cl)c3ccccc3)OC(=O)[C@H](CC(C)C)OC(=O)C(C)(C)CNC2=O)cc1Cl [compound 13, cyclo[DKP‐RGD]‐PEG4‐uncl‐Cry‐55gly] | 24.1 ± 1 | –
6 | COc1ccc(C[C@H]2NC(=O)/C=C/C[C@@H]([C@H](C)[C@@H](OC(=O)CNC(=O)CCc3cn(CCOCCOCCOCCOCC(=O)NCc4ccc(CN5C(=O)[C@H]6CC(=O)N[C@H](C(=O)O)CC(=O)NCC(=O)N[C@@H](CCCNC(=N)N)C(=O)NC[C@H]5C(=O)N6)cc4)nn3)[C@@H](Cl)c3ccccc3)OC(=O)[C@H](CC(C)C)OC(=O)C(C)(C)CNC2=O)cc1Cl [compound 14, cyclo[DKP‐isoDGR]‐PEG4‐uncl‐Cry‐55gly] | 10.2 ± 0.4 | –
